Measured values of several laboratories.
Lines come from different studies, so protocols differ.
ADRA1A: Alpha-1A adrenergic receptor (ADRA1A, Homo sapiens, UniProt P35348)
MAL12: Alpha-glucosidase MAL12 (MAL12, Saccharomyces cerevisiae S288c, UniProt P53341)

| Structure (SMILES) | target | read-out | action | method | tested at | inhibition [%] |
| --- | --- | --- | --- | --- | --- | --- |
| CC[N+]1(C)CCc2cc(OC)c(OC)c3c2C1Cc1cccc(OC)c1-3 (stereo not shown) | ADRA1A | ligand displacement |  | radioligand | 10 µM | 13 |
| C[C@H]1O[C@H](O[C@H]2[C@H](O)[C@@H](O)[C@@H](O[C@H]3[C@H](O)[C@@H](O)C(O)O[C@@H]3CO)O[C@@H]2CO)[C@H](O)[C@@H](O)[C@@H]1N[C@H]1C=C(CO)[C@@H](O)[C@H](O)[C@H]1O (stereo partly shown) | MAL12 | enzyme activity | inhibitor | absorbance | 50 µM | 37.9 |
| COc1cc2c3c(c1OC)-c1c(OC)ccc(Br)c1CC3N(C)CC2 (stereo not shown) | ADRA1A | ligand displacement |  | radioligand | 10 µM | 95 |
| CCCCCCCCCCCCCCCCCC(=O)OCC(C)(C)CC1=C(O)C(=O)c2ccccc2C1=O | MAL12 | enzyme activity | inhibitor |  | 50 µM | > 70 |
| O=c1cc(-c2ccc(O)cc2)oc2cc(O)cc(O)c12 | MAL12 | enzyme activity | inhibitor | absorbance | 50 µM | 78.6 |
| COc1cc2c3c(c1OC)-c1c(OC)ccc(Cl)c1CC3N(C)CC2 (racemic) | ADRA1A | ligand displacement |  | radioligand | 10 µM | 99 |
| O=c1c(O)c(-c2ccc(O)c(O)c2)oc2cc(O)cc(O)c12 | MAL12 | enzyme activity | inhibitor | absorbance | 50 µM | 98.7 |
| NC/C(=C\F)COc1cccc(Cn2c(=S)[nH]c(=O)c3[nH]cnc32)c1 | Histamine H2 receptor (HRH2, Homo sapiens, UniProt P25021) | ligand displacement |  | radioligand | 10 µM | < 50 |
| COc1cc2c3c(c1OC)-c1c(OC)ccc(N4CCOCC4)c1CC3N(C)CC2 (stereo not shown) | ADRA1A | ligand displacement |  | radioligand | 10 µM | 65 |
| C#Cc1cc(-c2cc(Nc3nc(N[C@@H](C)c4ccc(F)cn4)ncc3Cl)n[nH]2)ccc1C=O | Tyrosine-protein kinase Lyn (LYN, Homo sapiens, UniProt P07948) | enzyme activity | inhibitor |  | 0.2 µM | 89.2 |
| CCCCCCCCCCCC(=O)OCC(C)(C)CC1=C(O)C(=O)c2ccccc2C1=O | MAL12 | enzyme activity | inhibitor |  | 50 µM | > 70 |
| O=c1c(O)c(-c2ccc(O)c(O)c2)oc2c(Br)c(O)c(Br)c(O)c12 | MAL12 | enzyme activity | inhibitor | absorbance | 50 µM | 95.8 |
| COc1cc(O)c2c(c1)oc(=O)c1c3cc(O)c(O)cc3oc21 | MAL12 | enzyme activity | inhibitor | absorbance | 128 µM | ~90 |
